Assay outcomes deposited in PubChem BioAssay by several laboratories.
An excerpt weighted towards active compounds, which were near 2.2% of everything screened.
EBV gp42 inh: blocks Epstein-Barr virus glycoprotein 42 binding; Fluorescence polarization binding assay, mP read-out; hit rate 0.42% among 220,000; inhibition, % (tested at 21.74 µM); AID 1085; Q1HVG2; in the data active = inhibition above about 50%
Target sequence (Q1HVG2 whole entry, looked up): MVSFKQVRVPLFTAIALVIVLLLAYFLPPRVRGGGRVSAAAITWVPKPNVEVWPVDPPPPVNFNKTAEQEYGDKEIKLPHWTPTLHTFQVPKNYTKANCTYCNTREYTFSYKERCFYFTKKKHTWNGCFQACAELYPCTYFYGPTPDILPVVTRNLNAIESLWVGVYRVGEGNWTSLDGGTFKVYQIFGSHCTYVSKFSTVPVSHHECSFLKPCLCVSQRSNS
IMP-1 inh-1: inhibitors of Pseudomonas aeruginosa IMP-1 metallo-beta-lactamase. purified IMP-1, nitrocefin hydrolysis, epi-absorbance fluorescence. inhibition, % at 5.6 µM. hit rate 0.45% among 290,000. AID 1556;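 active = inhibition above the mean plus 3 SD of all compounds in the same screening run, cut at about 4.5% in these data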;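 also: 0% = IMP-1 with DMSO and 100% = DMSO wells lacking enzyme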
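Material – recombinant IMP-1 enzyme, purified · Amount – IMP-1 0.2 nM before substrate addition · Medium – HEPES buffer pH 7.1 with ZnSO4 and Brij 35 · Timing – 25 °C, 15 min preincubation, 25 min reaction · Measured by – plate fluorescence quenching by hydrolysis product, ex 480/em 530 nm · Read-out – percent enzyme inhibition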
MEX-5 binding: C. elegans MEX-5 TCR-2 RNA binding activity; MEX-5/FITC-TCR2 RNA binding, fluorescence polarization; active compounds read low; activity score (negative = inhibition of binding), % at 10 µM; hit rate 0.38% among 300,000; AID 1832;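 active = inhibition past about -25% in most replicates, and total fluorescence under double the plate's negative control median, limit read from the data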;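 also: 0% = DMSO and -100% = 5 µM competing unlabeled TCR2 RNA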
Bcl-xL primary: Bcl-xL (human) inhibition; AID 2129; hit rate 0.7% among 320,000; inhibition, % at 10.9 µM; Q07817; GST-Bcl-xL / FITC-Bim BH3 peptide fluorescence polarization;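 active = inhibition above the mean of all tested compounds plus 3 SD, cutoff set per campaign, cut at about 30% in these data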;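 also: 0% = DMSO wells and 100% = unlabeled Bim-BH3 peptide competitor; inhibitors lower millipolarization by displacing the labeled peptide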
VIM-2 inh: blocks Pseudomonas aeruginosa VIM-2 metallo-beta-lactamase | purified VIM-2, nitrocefin hydrolysis, epi-absorbance fluorescence | inhibition, % at 5.6 µM | hit rate 0.89% among 290,000 | AID 1527;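 active = inhibition above the mean of all tested compounds plus 3 SD, cutoff set per screening run, cut at about 7.5% in these data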;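 also: red hydrolysis product quenches plate fluorescence so inhibitors raise well fluorescence; 0% = enzyme with DMSO and 100% = DMSO without enzyme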
GLD-1 TGE inh: GLD-1-TGE RNA interaction inhibition (C. elegans); Q17339; purified GLD-1 + fluorescein TGE RNA, fluorescence polarization; inhibition, % at 5.96 µM; hit rate 0.44% among 320,000; AID 2280;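 active = percent inhibition above a per-plate cutoff, the plate mean of test compounds plus 3 SD, cut at about 30% in these data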;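 also: 0% = DMSO wells with GLD-1 and probe and 100% = wells lacking GLD-1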
IMP-1 inh-2: blocks IMP-1 metallo-beta-lactamase in VIM-2 selectivity screen; AID 1856; purified IMP-1, nitrocefin hydrolysis, epi-absorbance fluorescence; inhibition, % at 5.6 µM; shares compounds with VIM-2 inh; 1,300 tested, under 10 active; call rule not given here;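 also: 0% = enzyme with vehicle and 100% = vehicle without enzyme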
VIM-2 FRET inh: inhibits VIM-2 in FRET assay to exclude epi-absorbance artifacts. shares compounds with VIM-2 inh. purified VIM-2, CCF2 FRET substrate hydrolysis. inhibition, % at 5.6 µM. hit rate 23% among 1,300. AID 1857;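 active = inhibition above the mean of all tested compounds plus 3 SD, cut at about 19% in these data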;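 also: 0% = VIM-2 plus DMSO and 100% = no enzyme wells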
TEM-1 counter: TEM-1 inhibition, counter-screen for VIM-2 inhibitors; shares compounds with VIM-2 inh; Purified TEM-1, nitrocefin hydrolysis, epi-absorbance fluorescence; hit rate 3% among 1,300; AID 1866; inhibition, % at 5.6 µM;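 active = inhibition above that campaign's mean inhibition plus 3 SD, cut at about 0.46% in these data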;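 also: 0% = TEM-1 with DMSO and 100% = TEM-1 with 100 µM potassium clavulanate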
Target sequence (P62593 whole entry, looked up): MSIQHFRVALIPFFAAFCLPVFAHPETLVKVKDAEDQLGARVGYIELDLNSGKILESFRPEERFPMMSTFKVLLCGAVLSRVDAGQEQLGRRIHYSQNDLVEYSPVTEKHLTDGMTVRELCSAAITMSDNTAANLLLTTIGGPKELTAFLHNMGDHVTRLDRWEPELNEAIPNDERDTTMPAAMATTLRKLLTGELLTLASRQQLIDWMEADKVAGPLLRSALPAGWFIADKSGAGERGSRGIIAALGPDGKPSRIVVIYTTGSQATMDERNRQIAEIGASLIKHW
VIM-2 inh conf: confirmation of P. aeruginosa VIM-2 metallo-beta-lactamase inhibitors | hit rate 96% among 1,300 | AID 2187 | shares compounds with VIM-2 inh | purified VIM-2, nitrocefin hydrolysis, epi-absorbance | inhibition, % at 5.6 µM;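 active = inhibition of the VIM-2 beta-lactamase enzyme above about 11% from the earlier first-round screen, limit read from the data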;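 also: 0% = VIM-2 with DMSO and 100% = buffer wells without enzyme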
An asterisk follows results filed as active; nt = not tested or not shown.

SMILES	EBV gp42 inh	IMP-1 inh-1	MEX-5 binding	Bcl-xL primary	VIM-2 inh	GLD-1 TGE inh	IMP-1 inh-2	VIM-2 FRET inh	TEM-1 counter	VIM-2 inh conf
CCN(C(=O)Cn1c(Cl)nc2c1c(=O)n(C)c(=O)n2C)C1CCCCC1	nt	nt	nt	nt	nt	-3.1	nt	nt	nt	nt
Cc1c(C(=O)c2ccc(Cl)cc2[N+](=O)[O-])c2ccccn2c1CCC#N	-4.1	-1.0	0.7	2.8	-3.4	19.0	nt	nt	nt	nt
c1ccc(-c2nc(-c3ccccn3)nc(-c3ccccn3)n2)nc1	-12.5	-1.0	-39.5*	7.7	21.3*	5.5	-2.7	-24.1	-5.6	44.5*
CCSc1nncn1/N=C/c1ccc(OC)c(OC)c1	-13.6	-1.9	1.6	3.3	23.9*	-5.6	-2.9	0.0	-5.9	41.3*
Nc1nc(=S)c2ncn(C3OC(CO)C(O)C3O)c2[nH]1 (stereo not drawn)	12.3	0.4	-16.7	27.8	21.6*	-6.2	-1.1	31.0*	-6.2	26.0*
Cc1ccc2nc(-c3ccccc3)cn2c1	-19.0	-1.6	1.6	1.3	1.9	-5.5	nt	nt	nt	nt
COCCNC(=S)N/N=C(\C)c1ccc(-n2ccnc2)cc1	-9.7	-2.4	0.1	6.5	67.2*	-1.2	1.1	1.5	0.4*	81.7*
COc1ccccc1Nc1nc(NCCCN(C)C)nc(N)c1[N+](=O)[O-]	-11.5	-4.8	0.5	4.2	26.8*	0.7	-2.5	2.9	-6.9	44.1*
Cc1nc2ccccc2c2oc(C(=O)N3CCN(C4CCCCC4)CC3)cc12	-8.6	-2.6	2.0	5.4	19.4*	-3.4	-2.0	4.0	-5.8	37.6*
Cn1cc(/C=C2/SC(=O)N(c3ccccc3)C2=O)c2ccccc21	-26.5	0.3	-4.3	1.3	2.5	12.8	nt	nt	nt	nt
Oc1ccccc1-c1n[nH]c(=S)n1Cc1ccccc1	nt	-2.6	-1.1	-0.8	12.5*	6.4	-3.5	25.6*	-9.4	15.5*
COc1ccc(CCn2nc(C)c([N+](=O)[O-])c2C)cc1	nt	-2.1	1.1	5.2	-0.5	-0.7	nt	nt	nt	nt
CSC[C@H](NC(=O)COc1cc2c(c3oc(=O)c(C)c(C)c13)CCC(C)(C)O2)C(=O)O	nt	-1.4	-1.3	2.3	28.4*	1.9	-3.1	48.3*	-8.2	33.5*
Cc1nn2c(-c3ccc(S(=O)(=O)N4CCN(CCO)CC4)o3)nnc2c2ccccc12	nt	-0.3	-0.8	12.1	25.8*	5.7	-2.0	7.6	-2.8	34.7*
COc1ccc(C(=O)c2nccc3cc(OC)c(OC)cc23)cc1OC	nt	nt	nt	5.2	nt	3.0	nt	nt	nt	nt
COC(=O)[C@H]1[C@H]2C[C@@H]3c4[nH]c5cc(OC)ccc5c4CCN3C[C@H]2C[C@@H](OC(=O)c2cc(OC)c(OC)c(OC)c2)[C@@H]1OC	nt	nt	nt	6.3	nt	-7.2	nt	nt	nt	nt
O=C(CSc1cccc2cccnc12)OCC(=O)c1ccccc1	-14.0	-1.6	-1.3	3.0	-3.7	-3.1	nt	nt	nt	nt
CC(=C/C(=O)O)/C=C/c1ccc([N+](=O)[O-])cc1	-1.4	-3.0	nt	5.3	14.2*	1.1	-3.0	-0.3	-4.5	6.7
COc1ccc(OC)c(Nc2cc(C)nc3nc(C)nn23)c1	-10.5	-3.9	-1.2	2.7	14.6*	5.8	-3.3	-1.7	-3.5	30.4*
CC(C)Cn1c(-c2csc(C(C)C)c2)n[nH]c1=S	1.7	-1.2	0.0	-19.0	-1.7	0.8	nt	nt	nt	nt
O=C1Nc2cc(C(=O)NCCCN3CCOCC3)ccc2S/C1=C/c1ccccc1F	nt	-1.2	0.6	5.1	29.7*	6.2	-3.2	49.5*	-6.3	34.0*
Cc1cc(OCCCn2ccnc2)ccc1[N+](=O)[O-]	nt	-0.9	-0.4	14.4	28.2*	7.8	-2.2	-8.0	-5.9	38.8*
Cc1ccccc1NC(=O)OCc1cn(-c2ccc(Cl)cc2)nn1	-4.4	1.1	1.5	6.1	-4.5	2.1	nt	nt	nt	nt
[O-]c1n[n+](-c2ccc(Cl)cc2Cl)cc2ccccc12	-14.4	-4.4	-0.2	-0.9	0.1	4.3	nt	nt	nt	nt
